For experiment [1], the species on record is Rattus norvegicus. As to the kind of experiment: Inhibitory concentration against methoxamine-induced contractions in rat aorta. It counts as functional, organism-based.
The species named for experiment [2] is Rattus norvegicus. In words: Effective concentration required to increase time to the onset of contracture (TTC) in globally ischemic rat hearts. It counts as functional.
The target in experiment [3] is Sulfonylurea receptor 2, Kir6.2 (Homo sapiens) (UniProt Q14654+O60706). As to the kind of experiment: Hill Coefficient calculated by curve fitting of data to a single binding site model. The format is protein-complex assay. The essentials: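 Competition curves from displacement of 14 nM [3H]P1075 from canine cardiac P3 membranes (500–700 μg, 60 min, MgATP/vanadate/Mg2+ sucrose-Tris buffer pH 7.4, filtration read-out) were fitted to a single-site model to give the Hill coefficient.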

In general, IC50 refers to the midpoint of a concentration-inhibition curve. Higher therefore signals lower potency. As usually defined, the EC25 is the concentration needed for an effect of 25%. In turn, `C/N=C(\NC#N)Nc1ccc(C#N)cc1` returned a half-inhibitory concentration (IC50) in the experiment listed under Rattus norvegicus [1] (Rattus norvegicus, Aorta) of 130000 nM. In the experiment listed under Rattus norvegicus [2], this compound displayed a concentration for an effect of 25% (EC25) above 10000 nM.
The term Hill coefficient denotes a measure of the steepness of the concentration-response curve. `CCC(C)(C)/N=C(\NC#N)Nc1ccc(I)cc1`: in the experiment filed under Rattus norvegicus [1] (Rattus norvegicus, Aorta), half-maximal inhibition (IC50) required 1.4 nM. This compound also yielded an EC25 in the experiment filed under Rattus norvegicus [2] of 140 nM. Besides, the Hill coefficient in experiment [3] was 0.76.
As to `CCC(C)(C)/N=C(\NC#N)Nc1ccc(I)c(N=[N+]=[N-])c1`, the 25% effect concentration (EC25) in the experiment listed under Rattus norvegicus [2] worked out at 39 nM. Moreover, the Hill coefficient in experiment [3] was 0.82.
As for `CCC(C)(C)/N=C(\NC#N)Nc1cccnc1`, half-maximal inhibition in the experiment filed under Rattus norvegicus [1] (Rattus norvegicus, Aorta) (IC50) required 4.4 nM. Moreover, in the experiment filed under Rattus norvegicus [2], the concentration for an effect of 25% (EC25) was determined as 60 nM. In addition, the Hill coefficient in experiment [3] is 1.17.
Compound `CCC(C)(C)/N=C(\NC#N)Nc1ccc(C#N)cc1` came in with an IC50 in the experiment filed under Rattus norvegicus [1] (Rattus norvegicus, Aorta) of 130 nM. The compound also had an EC25 in the experiment listed under Rattus norvegicus [2] of 400 nM. Further, the Hill coefficient in experiment [3] is 0.99.
As to `CC(/N=C(\NC#N)Nc1ccccc1)C(C)(C)C` (stereo not given), it took 980 nM to reach half-maximal inhibition in the experiment filed under Rattus norvegicus [1] (Rattus norvegicus, Aorta) (IC50). The compound also gave an EC25 in the experiment filed under Rattus norvegicus [2] of 1290 nM. Besides, the Hill coefficient in experiment [3] was 1.04.
Taken in the same sequence, the figures for `CC(/N=C(\NC#N)Nc1cccc(C#N)c1)C(C)(C)C` (stereo not given) were 190 nM, 1460 nM and 0.67.
Compound `CCC(C)(C)/N=C(\NC#N)Nc1cccc(S(=O)(=O)N2CCCCC2)c1` gave an IC50 in the experiment filed under Rattus norvegicus [1] (Rattus norvegicus, Aorta) of 12800 nM. In the experiment filed under Rattus norvegicus [2], this compound registered an EC25 above 10000 nM.
Take `CC1(C)Oc2ccc(C#N)cc2[C@H](N2CCCC2=O)[C@H]1O` (single isomer, unassigned) [(-)-CROMAKALIM]: 40.1 nM corresponded to half-maximal inhibition in the experiment filed under Rattus norvegicus [1] (IC50). In addition, the 25% effect concentration (EC25) in the experiment filed under Rattus norvegicus [2] was determined as 2300 nM.
Take `CC(C)(C)/N=C(\NC#N)Nc1ccc(C#N)cc1`: the midpoint of inhibition in the experiment listed under Rattus norvegicus [1] (Rattus norvegicus, Aorta), the IC50, lay at 530 nM. Besides, the EC25 in the experiment filed under Rattus norvegicus [2] is 1380 nM. Moreover, the Hill coefficient in experiment [3] was 1.15.
For `CC1(C)Oc2ccc(C#N)cc2[C@H](N2CCCC2=O)[C@H]1O`, the Hill coefficient in experiment [3] was 1.06.
Take `COc1ccc(Cl)cc1C(=O)NCCc1ccc(S(=O)(=O)NC(=O)NC2CCCCC2)cc1` [GLYBURIDE]: the Hill coefficient in experiment [3] is 0.67.
`CCC(C)(C)/N=C(\NC#N)Nc1ccc(S(=O)(=O)N2CCCCC2)cc1` displayed an IC50 in the experiment listed under Rattus norvegicus [1] (Rattus norvegicus, Aorta) above 30 nM. The 25% effect concentration (EC25) in the experiment filed under Rattus norvegicus [2] is on record as above 10000 nM.
With `CC1(C)Oc2ccc(C#N)cc2[C@H](N2CCCC2=O)[C@H]1O` (single isomer, unassigned), in experiment [3], the Hill coefficient is 1.5.
For the compound `CC(N/C(=N\C#N)Nc1ccncc1)C(C)(C)C` (stereo not given) [PINACIDIL ANHYDROUS], in the experiment listed under Rattus norvegicus [1] (Rattus norvegicus, Aorta), the IC50 is 59.6 nM. In addition, the 25% effect concentration (EC25) in the experiment listed under Rattus norvegicus [2] was 1200 nM. Further, the Hill coefficient in experiment [3] was 0.86.
Turning to `CC(C)/N=C(\NC#N)Nc1ccc(C#N)cc1`, the Hill coefficient in experiment [3] was 0.81.
As for `CC(/N=C(\NC#N)Nc1ccc(C#N)cc1)C(C)(C)C` (stereo not given), the IC50 in the experiment listed under Rattus norvegicus [1] (Rattus norvegicus, Aorta) was found to be 30.3 nM. The compound also returned an EC25 in the experiment filed under Rattus norvegicus [2] of 390 nM. The Hill coefficient in experiment [3] is 0.75.
In the experiment listed under Rattus norvegicus [1], `CC1(C)Oc2ccc(C#N)cc2[C@H](N2CCCC2=O)[C@H]1O` [(-)-CROMAKALIM] registered an IC50 of 6500 nM. Further, in the experiment filed under Rattus norvegicus [2], the EC25 was above 30000 nM.

The values above are taken from ChEMBL document CHEMBL1131338, “Binding of ATP-sensitive potassium channel (KATP) openers to cardiac membranes: correlation of binding affinities with cardioprotective and smooth muscle relaxing potencies” (J Med Chem, 1998).
